TRPC4 block – TRPC4 (mouse) channel inhibition. Q9QUQ5. HEK293 TRPC4beta/mu-opioid, DAMGO-evoked Fluo4 calcium flux; stronger effect = lower value. B-score at 10 µM. hit rate 0.39% among 300,000;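 active means B-score over 3 SD under the library average, no early fluorescence shift, positive overall ratio signal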
Target sequence (Q9QUQ5 whole entry, looked up): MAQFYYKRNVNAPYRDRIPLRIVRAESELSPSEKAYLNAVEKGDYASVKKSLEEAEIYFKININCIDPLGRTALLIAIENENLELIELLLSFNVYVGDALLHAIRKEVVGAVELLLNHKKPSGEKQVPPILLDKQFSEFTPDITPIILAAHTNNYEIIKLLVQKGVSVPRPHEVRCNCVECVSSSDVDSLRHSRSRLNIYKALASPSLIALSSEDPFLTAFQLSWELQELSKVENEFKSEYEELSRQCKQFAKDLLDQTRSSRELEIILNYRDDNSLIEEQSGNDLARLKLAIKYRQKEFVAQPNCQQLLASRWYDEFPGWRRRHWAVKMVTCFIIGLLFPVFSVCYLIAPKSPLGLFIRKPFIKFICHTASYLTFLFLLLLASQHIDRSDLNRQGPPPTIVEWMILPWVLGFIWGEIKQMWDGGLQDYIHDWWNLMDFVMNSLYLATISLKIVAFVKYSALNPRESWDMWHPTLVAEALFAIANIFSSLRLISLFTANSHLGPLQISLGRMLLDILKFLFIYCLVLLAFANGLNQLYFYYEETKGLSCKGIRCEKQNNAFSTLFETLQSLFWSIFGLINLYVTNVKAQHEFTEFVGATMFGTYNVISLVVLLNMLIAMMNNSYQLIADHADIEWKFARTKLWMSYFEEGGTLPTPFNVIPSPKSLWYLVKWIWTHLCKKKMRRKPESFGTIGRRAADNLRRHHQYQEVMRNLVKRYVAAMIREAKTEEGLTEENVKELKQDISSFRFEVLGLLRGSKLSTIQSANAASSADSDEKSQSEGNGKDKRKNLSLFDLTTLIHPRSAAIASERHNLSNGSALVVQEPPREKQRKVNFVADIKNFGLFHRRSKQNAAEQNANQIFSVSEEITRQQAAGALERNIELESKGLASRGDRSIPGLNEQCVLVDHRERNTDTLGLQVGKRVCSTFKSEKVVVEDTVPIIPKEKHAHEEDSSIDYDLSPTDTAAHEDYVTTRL
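Signal: kinetic Fluo4 fluorescence imaging of calcium influx. Material: stable TRPC4beta/mu-opioid receptor HEK293 cells. Probe or stimulus: DAMGO in two steps, submaximal then maximal.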
TRPC6 inh – inhibitors of mouse TRPC6 channel | hit rate 1.1% among 310,000 | HEK293-TRPC6, membrane potential dye, ACh-evoked depolarization; stronger effect = lower value | B-score at 10 µM | Q61143;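 active means B-score under library mean minus 3 SD, initial fluorescence not abnormally high, positive integrated signal ratio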;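 further: B-score derived from integrated fluorescence ratio over the kinetic read; more negative B-score means stronger inhibition of depolarization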
TRPC6 activator – activators of mouse TRPC6 channel; Q61143; HEK293-TRPC6 membrane potential dye fluorescence; stronger effect = higher value; B-score at 10 µM; hit rate 0.13% among 310,000;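 active means B-score of the integrated fluorescence ratio above library mean plus 3 SD, and starting fluorescence ratio within library mean plus 5 SD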;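 further: higher score means more depolarization so channel activation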
TRPC4 PAM – TRPC4 (mouse) allosteric potentiation. AID 2227. HEK293 TRPC4beta/mu-opioid, DAMGO EC20, Fluo-4 Ca2+ flux; stronger effect = higher value. Q9QUQ5. B-score at 10 µM. hit rate 0.42% among 310,000;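 active means B-score of calcium response area above 5 SD of library B-scores, with initial fluorescence ratio within 5 SD of library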;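 further: B-score of integrated fluorescence ratio over time as area under calcium response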
TRPC4 agonist – activators of mouse TRPC4 channel | AID 2237 | B-score at 10 µM | hit rate 0.49% among 310,000 | Q9QUQ5 | HEK293 TRPC4beta/mu-opioid, Fluo4 calcium fluorescence; stronger effect = higher value;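 active means B-score above 5 SD of library B-scores, and initial fluorescence ratio not above library mean plus 5 SD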;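 further: positive B-score marks a calcium rise read as TRPC4 activation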
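Test system: HEK293 cells stably co-expressing mouse TRPC4beta and mu-opioid receptor | Schedule: Fluo4 dye loading 45 min at room temperature, 110 s recording | Measured by: Kinetic Fluo4 calcium fluorescence, 5 s baseline at 1 Hz | Evaluation: B score of integrated ratio | Controls: Buffer (low) and maximal DAMGO (high)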
Numbers without * were called inactive; i = inactive. In the library only some 2.3% were active in any assay of this set; here they are far more common.

SMILES	TRPC4 block	TRPC6 inh	TRPC6 activator	TRPC4 PAM	TRPC4 agonist
CCOc1ccc(S(=O)(=O)N2CCC(C(=O)NCc3ccccn3)CC2)cc1C	i	i	i	i	i
O=C(c1ccc(Cl)c(Cl)c1)N(Cc1ccco1)c1ccc(O)cc1	-7*	i	i	i	i
CC(=O)C(C(C)=O)c1cc(NS(=O)(=O)c2ccccc2)ccc1NS(=O)(=O)c1ccccc1	i	i	i	i	47*
Cc1cc(N2CCCCC2)nc(N)n1	i	i	i	i	80*
CCOC(=O)c1c(C)n(-c2ccc(F)cc2)c2ccc(O)cc12	i	i	i	i	i
Cc1sc2ncnc(SCC(=O)N(C)C3CCS(=O)(=O)C3)c2c1C (stereo not drawn)	i	i	i	34*	i
COc1cccc(N2CCN(C(=O)Cn3c(=O)oc4ccccc43)CC2)c1	i	i	i	i	i
COc1ccc(C2/C(=C(/O)c3ccccc3)C(=O)C(=O)N2CCO)cc1 (stereo not drawn)	i	i	i	i	i
Cc1ccc(C(=O)NC(=S)NNC(=O)c2ccccc2[N+](=O)[O-])cc1	i	i	i	i	53*
CN(C)C(CNC(=S)Nc1cccc(Cl)c1)c1ccccc1 (stereo not drawn)	i	i	i	i	220*
Cc1[nH]c2ccccc2c1NC(=O)CN1CCN(C(=O)c2ccco2)CC1	i	i	i	i	i
COc1cc([N+](=O)[O-])ccc1NC(=O)Oc1ccc(NC(C)=O)cc1	i	i	i	i	i
O=C(Nc1ccccc1N1CCN(C(=O)c2ccccc2)CC1)c1ccc(Cl)cc1	i	i	i	i	i
COC(=O)c1ccc(NC(=S)NC2c3ccccc3CC2O)cc1 (stereo not drawn)	i	i	i	i	i
Cc1csc2c(N3CCN(C(=S)Nc4ccc(F)cc4F)CC3)ncnc12	i	i	i	i	124*
COCCCN(C(=O)c1cc(-c2ccco2)nc2ccccc12)c1c(N)n(Cc2ccccc2)c(=O)[nH]c1=O	i	i	i	i	i
CCOC(=O)C1=C(C)NC(C)=C(C(=O)OCC)C1c1cccs1	i	i	i	i	i
COCCNC(=O)COC(=O)c1cc(-c2ccc(OC)cc2)nc2ccccc12	i	i	i	i	i
CCOC(=O)C1(CCOc2ccccc2)CCN(Cc2ccc(CO)o2)CC1	i	i	i	i	i
CCN1CCN(c2nc(N)c([N+](=O)[O-])c(Nc3ccc(C)c(C)c3)n2)CC1	i	i	i	29*	i
O=C(CCN1C(=O)C2C3CCC(C3)C2C1=O)Nc1cccc(Cl)c1 (stereo not drawn)	i	i	i	i	i
CCOc1ccccc1NC(=O)CSc1nc2ccccc2c(=O)n1CC1CCCO1 (stereo not drawn)	-6*	i	i	i	i
CCCN(CCC)CCCNC(=O)c1cc2c(=O)n(C)c3ccccc3c2n1C	i	i	i	16*	59*
Cc1ccccc1OCCCCN1CCCCC1	i	i	i	i	i
CCCCSCCCNC(=O)c1ccc2c(c1)N(CC)C(=O)c1ccccc1S2=O (stereo not drawn)	i	i	i	i	i
SMILES	TRPC4 block	TRPC6 inh	TRPC6 activator	TRPC4 PAM	TRPC4 agonist
CCOC(=O)CSc1nc(C(C)C)nc2sc(C)c(C)c12	i	i	i	i	i
COc1ccc2nc(SCCN(C)C)[nH]c2c1	i	i	i	i	113*
CCOC(=O)C1CCCN(C2CCN(Cc3nc(Cc4ccccc4)no3)CC2)C1 (stereo not drawn)	i	i	i	11*	i
COC(=O)c1ccc2nc(C)cc(Nc3ccc(N(C)C)cc3)c2c1	i	i	i	i	i
O=C(c1ccco1)N1CCN(C/C=C/c2ccccc2)CC1	-5*	i	i	i	i
O=C1OCCN1CCNCc1cn(-c2ccc(F)cc2)nc1-c1ccccc1Cl	i	i	i	i	i
